An excerpt weighted towards active compounds, which were near 4.4% of everything screened.
EBI2 block – antagonists of human EBI2 receptor | P32249 | EBI2 beta-arrestin recruitment, luminescence, 7a,25-OHC stimulated | inhibition, % at 5 µM | hit rate 0.81% among 360,000; in the data active = inhibition above about 38%;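 also: enzyme fragment complementation signal reports receptor beta-arrestin coupling in cells; 0% = agonist plus DMSO wells and 100% = wells without agonist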
Target sequence (P32249 whole entry, looked up, the tested form may be a part): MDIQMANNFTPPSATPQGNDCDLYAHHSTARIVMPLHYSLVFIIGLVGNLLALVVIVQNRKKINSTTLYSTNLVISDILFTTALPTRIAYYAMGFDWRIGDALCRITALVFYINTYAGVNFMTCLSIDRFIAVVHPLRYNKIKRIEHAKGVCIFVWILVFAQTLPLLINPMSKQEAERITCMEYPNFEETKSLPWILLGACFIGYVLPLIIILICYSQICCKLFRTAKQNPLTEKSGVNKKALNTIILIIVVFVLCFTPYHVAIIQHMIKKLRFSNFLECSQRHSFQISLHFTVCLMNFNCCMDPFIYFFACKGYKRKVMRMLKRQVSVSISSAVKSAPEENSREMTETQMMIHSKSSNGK
SENP1 FRET inh – SENP1 (human) catalytic domain inhibition | Q9P0U3 | recombinant SENP1 catalytic domain, CyPet-SUMO1-YPet FRET cleavage | inhibition, % at 10 µM | hit rate 0.21% among 360,000 | AID 624204;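 active = inhibition at least 30% at 10 µM, raw YFP signal under a set limit, fluorescence ratio 0.5 to 1.5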;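 also: 0% = enzyme with DMSO and 100% = no enzyme wells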
Target sequence (Q9P0U3 419-644 limits assumed): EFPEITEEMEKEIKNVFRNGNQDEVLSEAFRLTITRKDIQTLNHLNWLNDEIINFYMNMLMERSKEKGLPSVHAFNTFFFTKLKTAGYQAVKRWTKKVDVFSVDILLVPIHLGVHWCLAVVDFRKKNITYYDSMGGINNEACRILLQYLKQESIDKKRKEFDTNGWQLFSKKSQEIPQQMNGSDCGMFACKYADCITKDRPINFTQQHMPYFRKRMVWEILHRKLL
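Material – human SENP1 catalytic domain · Input – SENP1 enzyme, 20 pM final · Compound dosing – single concentration of 10 µM compound, 0.5% DMSO final · Timing – enzyme reaction for 50 min at room temperature, dark · Measured by – FRET fluorescence in CFP and YFP emission channels · Control set – no-enzyme wells low, DMSO-plus-enzyme wells high control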
MPTP inh – inhibitors of mitochondrial permeability transition pore. isolated mouse mitochondria, Ca2+ swelling absorbance, 30 min. inhibition, % at 10 µM. hit rate 1.4% among 360,000;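 active = inhibition of 50% or more, scaled per plate between neutral and stimulator controls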;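 also: 0% = DMSO wells given calcium and 100% = 1 mM EGTA wells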
GRIN3A LBD mod – modulators (binders) of human NR3A ligand-binding domain | NR3A LBD differential scanning fluorimetry, Tm shift; 0% = protein alone, 100% = glycine-bound protein | hit rate 2.5% among 340,000 | Tm shift relative to glycine control, % at 25 µM;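 active = melting temperature shift of at least 10% of the positive control shift, at one fixed dose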
* marks the source's active call; other numbers are inactive results; x = no result shown.

SMILES | EBI2 block | SENP1 FRET inh | MPTP inh | GRIN3A LBD mod
O=C(COC(=O)c1ccc(Cl)c(S(=O)(=O)N2CCN(c3ccc(F)cc3)CC2)c1)Nc1cccc(Cl)c1 | 8 | 2 | 26 | 25*
Cc1cc(C)c(Cc2c(C)nc3c(C(=O)NCc4ccco4)cnn3c2C)c(C)c1 | 25 | 3 | 39 | 0
Cn1nnnc1SC(C(=O)Nc1cccc(C(F)(F)F)c1)c1ccccc1 (stereo unspecified) | -4 | -1 | -17 | 13*
CC(=O)Nc1ccc(NC(=O)c2ccc(NS(=O)(=O)c3cccc4cccnc34)cc2)cc1 | -24 | -5 | 0 | 19*
CN(CC(=O)NC1CC(C)(C)NC(C)(C)C1)S(=O)(=O)c1ccc(Br)cc1 | -1 | 3 | -1 | 13*
O=C(/C=C/c1ccc2c(c1)OCCCO2)c1ccc2ccccc2c1O | -3 | -48 | 2 | 32*
Cc1ccc(-c2csc(N(CCO)CCCn3c(C(F)(F)F)nc4cc(C(F)(F)F)ccc43)n2)cc1 | 8 | -7 | 0 | 19*
Nc1nnc(-c2cn(-c3ccccc3)nc2-c2ccc(Cl)cc2)o1 | -11 | -2 | 1 | 25*
Cc1cccc(N=Nc2c(N)n[nH]c2-c2ccc(Cl)cc2)c1 | 6 | 0 | 5 | 34*
CCOCC(=O)Nc1ccc(S(=O)(=O)NCC2CCCO2)cc1 (stereo unspecified) | 2 | -2 | 0 | 0
CC1=C/C(=N\OS(=O)(=O)c2ccccc2)C(C(C)C)=CC1=O | -43 | -1 | 6 | 1
O=[N+]([O-])c1cccc(S(=O)(=O)Nc2ccc(-c3ccc(N4CCCC4)nn3)cc2)c1 | -5 | 0 | 0 | 31*
COc1ccc(CCNC(=O)C2CCN(C(=O)c3ccc(OC)c(OC)c3)CC2)cc1 | -4 | -1 | -1 | -2
COc1ccc(OCc2nnc(SCC(=O)Nc3ccccc3Cl)o2)cc1 | 7 | -1 | 1 | -2
Nc1c(C(=O)Nc2ccccc2)c2nc3ccccc3nc2n1-c1ccc(O)cc1 | 31 | -145 | 2 | 21*
Nc1cc(=O)[nH]c(SCC(=O)Nc2ccc([N+](=O)[O-])cc2)n1 | 0 | 1 | 4 | -1
CC(=O)Nc1cccc(-c2csc(C(C)(O)c3ccccc3)n2)c1 (stereo unspecified) | -4 | -2 | 0 | x
CCn1c2ccccc2c2cc(/C=N/NC(=O)c3ccncc3)ccc21 | 22 | 0 | -1 | -1
Cc1c(N)cccc1[N+](=O)[O-] | 5 | -2 | -3 | 2
O=C(Nc1ccncc1)Nc1cccc(Cl)c1Cl | -8 | 0 | 5 | -2
COc1ccc(CN2CCN(C(=O)c3cccc4ccccc34)CC2)c(OC)c1OC | 2 | 0 | 0 | -2
CN(Cc1ccccc1)C(=O)c1[nH]cnc1C(=O)N[C@@H](Cc1ccccc1)C(=O)OC(C)(C)C | 0 | 1 | 1 | 1
CC(=O)Nc1ccc(NC(=O)c2ccc(COc3ccccc3Br)o2)cc1 | -26 | -2 | 0 | 23*
O=C(NC(Cc1c[nH]c2ccccc12)c1nnc2n1CCCCC2)c1ccccc1Cl (stereo unspecified) | -10 | 3 | 0 | 11*
COc1cccc(Oc2cn[nH]c2-c2ccc(OC)cc2O)c1 | 18 | 0 | 10 | 22*
SMILES | EBI2 block | SENP1 FRET inh | MPTP inh | GRIN3A LBD mod
C=CCCCCCCCCC(=O)NNC1CC(=O)N(c2ccccc2)C1=O (stereo unspecified) | -2 | 2 | 4 | 1
O=C(NCCOc1ccccc1)c1ncn[nH]1 | -6 | 1 | 1 | 10*
Cc1cc(S(=O)(=O)NCc2ccccc2)ccc1OCC(=O)NCc1ccccn1 | 2 | 1 | -1 | 0
CCc1nn(CCCC(=O)NCc2ccc(OC(C)C)cc2)c(=O)c2cc3occc3n12 | 3 | -5 | 0 | 16*
O=C(Nn1c(O)c(C=C2N=c3ccccc3=N2)sc1=S)c1ccccc1Cl | -7 | -16 | 1 | 23*
Cc1cc(N2CC(C)OC(C)C2)nc(C(C)C)n1 (stereo unspecified) | 10 | 0 | 0 | 0
Cc1cc(-c2nnc(SCC(=O)NC3CC3)n2C(C)C)cs1 | -7 | 1 | 0 | 0
O=C(NCc1cccc2[nH]ccc12)C1CCC(=O)N(CCc2ccc(Cl)cc2)C1 (stereo unspecified) | 43 | -3 | -1 | 11*
CCOc1ccccc1NC(=O)C(=O)NCCC1=CCCCC1 | 7 | -1 | -3 | 2
COc1ccc(CC2(C)OC(c3ccc(Cl)cc3)=NN2C(C)=O)cc1 (stereo unspecified) | 22 | 1 | -2 | 13*
CCOC(=O)N1CCN(C(=O)C2CCCN(S(=O)(=O)c3ccc(OCC)cc3)C2)CC1 (stereo unspecified) | -10 | 3 | 2 | 13*
Cc1nn(CC(=O)NCCN2CCOCC2)c(=O)c2cc3sccc3n12 | -2 | 0 | 3 | 2
COc1ccc(NC(=O)c2ccc(-c3ccc(C(C)=O)cc3)o2)cn1 | 30 | -7 | 1 | 27*
O=C(Nc1ccc2c(c1)Cc1ccccc1-2)c1ccco1 | 4 | 3 | 2 | 22*
COc1ccc(C(=O)CC(=O)C(=O)Nc2ccc(Cl)cc2)cc1 | -12 | -1 | 4 | 1
O=C(Cc1ccccc1)N1CCN(C(=O)c2ccc([N+](=O)[O-])cc2)CC1 | 10 | -7 | 1 | 1
O=C(Nc1ccc(F)c(Cl)c1)c1nsc(Cl)c1Cl | 11 | -2 | 15 | 15*
N#Cc1c(SCC(=O)Nc2ccccc2)nsc1SCC(=O)Nc1ccccc1 | 5 | 0 | 5 | 15*
Cc1ccc(-c2[nH]nc(N)c2N=Nc2cccc(Cl)c2C)cc1 | 7 | 0 | 18 | 28*
CCOC(=O)c1sc(NC(=O)c2sccc2C)cc1C | 17 | 2 | 11 | 11*
CN1C(=O)c2ccc(C(=O)Nc3nccs3)cc2C1=O | 2 | 0 | 2 | 0
CN1C(=O)Cc2cc(S(=O)(=O)N3CCN(c4cccc(C(F)(F)F)c4)CC3)ccc21 | 0 | -2 | 1 | 24*
CCOC(=O)C1CCN(C(=O)COc2cccc(C)c2)CC1 | 11 | -1 | -2 | -2
Cc1nc(Nc2ccc(Cl)cc2Cl)sc1C(=O)Nc1ccccc1 | 38 | 1 | 46 | 43*
Oc1[nH]c2ccccc2c1N=Nc1ccccn1 | 13 | 8 | -1 | 1
CC1CC(C)CN(CCCNC(=O)Cc2c(C(=O)O)n(C)c3ccccc23)C1 (stereo unspecified) | -8 | 1 | -1 | 0
COc1ccc(/C=N/NC(=O)c2ccc(Br)cc2)c(OC)c1 | 2 | -3 | -2 | 1
O=C(O)COc1ccccc1C=NNc1ccc([N+](=O)[O-])cc1S(=O)(=O)Nc1ccc(Cl)cc1 | -2 | -30 | -1 | 24*
O=C(O)CCN1C(=O)/C(=C/c2cn(-c3ccccc3)nc2-c2cccs2)SC1=S | 8 | 20 | 0 | 29*

Assay outcomes: PubChem BioAssay, Sanford-Burnham Center for Chemical Genomics
